Experimental data reported in ChEMBL document CHEMBL3352237, “Synthesis and biological evaluation of novel peptide BF2 as an antibacterial agent against clinical isolates of vancomycin-resistant enterococci” (J Med Chem, 2014).

How the values were obtained:
[1] = system: Enterococcus; experiment: Bactericidal activity against vancomycin-resistant Enterococcus ATCC 29212 assessed as log reduction at 2 times MIC after 60 to 120 mins by serial dilution method; type: functional
Summary of the method: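 Time-kill assay: enterococci exposed to peptide at 2× MIC, with viable counts read as log10 CFU/mL over a 60–120 min exposure. Run on ATCC 29212 and a clinical isolate.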

[2] = system: Enterococcus faecium; experiment: Bactericidal activity against vancomycin-resistant Enterococcus faecium clinical isolate 16475 after 24 hrs by two-fold serial dilution method; type: functional; conditions: isolate 16475, 24 h
[3] = system: HEK293; experiment: Cytotoxicity against HEK293 cells at 100 to 400 uM after 48 to 72 hrs by MTT assay; type: cell-based; conditions: human, hek293, 400 µM
[4] = system: Enterococcus faecium; experiment: Bactericidal activity against vancomycin-resistant Enterococcus faecium clinical isolate 15/213 after 24 hrs by two-fold serial dilution method; type: functional; conditions: isolate 15/213, 24 h
[5] = system: Enterococcus faecium; experiment: Bactericidal activity against vancomycin-resistant Enterococcus faecium clinical isolate 28/211 after 24 hrs by two-fold serial dilution method; type: functional; conditions: isolate 28/211, 24 h
[6] = system: Enterococcus faecium; experiment: Antibacterial activity against vancomycin-resistant Enterococcus faecium clinical isolate 5484 after overnight incubation by two-fold serial dilution method; type: functional
[7] = system: Enterococcus faecium; experiment: Antibacterial activity against vancomycin-resistant Enterococcus faecium clinical isolate 31386 after overnight incubation by two-fold serial dilution method; type: functional
[8] = system: Enterococcus faecium; experiment: Antibacterial activity against vancomycin-resistant Enterococcus faecium clinical isolate 28/211 after overnight incubation by two-fold serial dilution method; type: functional
[9] = system: Enterococcus faecalis; experiment: Bactericidal activity against vancomycin-resistant Enterococcus faecalis clinical isolate 22626 after 24 hrs by two-fold serial dilution method; type: functional; conditions: isolate 22626, 24 h
[10] = system: Enterococcus faecalis; experiment: Bactericidal activity against vancomycin-resistant Enterococcus faecalis clinical isolate 7846 after 24 hrs by two-fold serial dilution method; type: functional; conditions: isolate 7846, 24 h
[11] = system: Enterococcus faecium; experiment: Bactericidal activity against vancomycin-resistant Enterococcus faecium clinical isolate 10177 after 24 hrs by two-fold serial dilution method; type: functional; conditions: isolate 10177, 24 h
[12] = system: Enterococcus faecium; experiment: Antibacterial activity against vancomycin-resistant Enterococcus faecium clinical isolate 151495 after overnight incubation by two-fold serial dilution method; type: functional
[13] = system: Enterococcus faecium; experiment: Antibacterial activity against vancomycin-resistant Enterococcus faecium clinical isolate 6/22 after overnight incubation by two-fold serial dilution method; type: functional
[14] = system: Enterococcus faecium; experiment: Antibacterial activity against vancomycin-resistant Enterococcus faecium clinical isolate 3864 after overnight incubation by two-fold serial dilution method; type: functional
[15] = system: Enterococcus faecium; experiment: Antibacterial activity against vancomycin-resistant Enterococcus faecium clinical isolate 30/48 after overnight incubation by two-fold serial dilution method; type: functional
[16] = system: Enterococcus faecium; experiment: Antibacterial activity against vancomycin-resistant Enterococcus faecium clinical isolate 18906 after overnight incubation by two-fold serial dilution method; type: functional
[17] = system: Enterococcus faecium; experiment: Bactericidal activity against vancomycin-resistant Enterococcus faecium clinical isolate 8/224 after 24 hrs by two-fold serial dilution method; type: functional; conditions: isolate 8/224, 24 h
[18] = system: Enterococcus faecium; experiment: Antibacterial activity against vancomycin-resistant Enterococcus faecium clinical isolate 14643 after overnight incubation by two-fold serial dilution method; type: functional
[19] = system: Enterococcus faecium; experiment: Antibacterial activity against vancomycin-resistant Enterococcus faecium clinical isolate 15/213 after overnight incubation by two-fold serial dilution method; type: functional
[20] = system: Enterococcus faecium; experiment: Antibacterial activity against vancomycin-resistant Enterococcus faecium clinical isolate 7/27 after overnight incubation by two-fold serial dilution method; type: functional
[21] = system: Enterococcus faecalis; experiment: Antibacterial activity against vancomycin-resistant Enterococcus faecalis clinical isolate 27728 after overnight incubation by two-fold serial dilution method; type: functional
[22] = system: Enterococcus faecium; experiment: Antibacterial activity against vancomycin-resistant Enterococcus faecium clinical isolate 27/221 after overnight incubation by two-fold serial dilution method; type: functional
[23] = system: Enterococcus faecium; experiment: Bactericidal activity against vancomycin-resistant Enterococcus faecium clinical isolate 31176 after 24 hrs by two-fold serial dilution method; type: functional; conditions: isolate 31176, 24 h
[24] = system: Enterococcus faecium; experiment: Antibacterial activity against vancomycin-resistant Enterococcus faecium clinical isolate 13246 after overnight incubation by two-fold serial dilution method; type: functional
[25] = system: Enterococcus; experiment: Antibacterial activity against vancomycin-resistant Enterococcus ATCC 51299 after 18 to 20 hrs by checkerboard titration method in presence of linezolid; type: functional
[26] = system: Enterococcus; experiment: Antibacterial activity against vancomycin-resistant Enterococcus ATCC 29212 after overnight incubation by two-fold serial dilution method; type: functional
[27] = system: Enterococcus faecium; experiment: Bactericidal activity against vancomycin-resistant Enterococcus faecium clinical isolate 147969 after 24 hrs by two-fold serial dilution method; type: functional; conditions: isolate 147969, 24 h
[28] = system: Enterococcus faecalis; experiment: Antibacterial activity against vancomycin-resistant Enterococcus faecalis clinical isolate 7846 after overnight incubation by two-fold serial dilution method; type: functional
[29] = system: Enterococcus faecalis; experiment: Antibacterial activity against vancomycin-resistant Enterococcus faecalis clinical isolate 7670 after overnight incubation by two-fold serial dilution method; type: functional
[30] = system: Enterococcus faecalis; experiment: Bactericidal activity against vancomycin-resistant Enterococcus faecalis clinical isolate 387702 after 24 hrs by two-fold serial dilution method; type: functional; conditions: isolate 387702, 24 h
[31] = system: Enterococcus faecalis; experiment: Bactericidal activity against vancomycin-resistant Enterococcus faecalis clinical isolate 27728 after 24 hrs by two-fold serial dilution method; type: functional; conditions: isolate 27728, 24 h
[32] = system: Enterococcus; experiment: Antibacterial activity against Enterococcus infected in Wistar albino rat assessed as reduction in cell count at 2 times MIC, iv after 1 hr relative to control; type: functional; set-up: scale not given: the % may be the effect or the level left
Summary of the method: (§1)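 Female Wistar albino rats, 40−45 days old, 125−150 g, 5 groups of 3. Enterococci were grown to log phase in MH broth, centrifuged at 1000g for 15 min, and diluted in PBS to 4 × 10^6 CFU/mL. Rats were inoculated i.v. and treated i.v. 1 h later with 12.5, 25 or 37.5 mg/kg peptide, PBS vehicle, or linezolid 25 mg/kg. Tail-vein blood taken 1 h post-treatment was plated on blood agar, incubated overnight at 37 °C, and colonies counted.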

[33] = system: Enterococcus faecium; experiment: Bactericidal activity against vancomycin-resistant Enterococcus faecium clinical isolate 14643 after 24 hrs by two-fold serial dilution method; type: functional; conditions: isolate 14643, 24 h
[34] = system: Enterococcus; experiment: Antibacterial activity against Enterococcus infected in Wistar albino rat assessed as reduction in cell count at MIC, iv after 1 hr relative to control; type: functional; set-up: scale not given: the % may be the effect or the level left; summary of the method: as §1
[35] = system: Enterococcus faecium; experiment: Bactericidal activity against vancomycin-resistant Enterococcus faecium clinical isolate 7/27 after 24 hrs by two-fold serial dilution method; type: functional; conditions: isolate 7/27, 24 h
[36] = system: Enterococcus faecium; experiment: Antibacterial activity against vancomycin-resistant Enterococcus faecium clinical isolate 23/240 after overnight incubation by two-fold serial dilution method; type: functional
[37] = system: Enterococcus faecium; experiment: Bactericidal activity against vancomycin-resistant Enterococcus faecium clinical isolate 6/22 after 24 hrs by two-fold serial dilution method; type: functional; conditions: isolate 6/22, 24 h
[38] = system: Enterococcus faecalis; experiment: Antibacterial activity against vancomycin-resistant Enterococcus faecalis clinical isolate 22/203 after overnight incubation by two-fold serial dilution method; type: functional
[39] = system: Enterococcus faecium; experiment: Bactericidal activity against vancomycin-resistant Enterococcus faecium clinical isolate 12/266 after 24 hrs by two-fold serial dilution method; type: functional; conditions: isolate 12/266, 24 h
[40] = system: Enterococcus faecium; experiment: Antibacterial activity against vancomycin-resistant Enterococcus faecium clinical isolate 17301 after overnight incubation by two-fold serial dilution method; type: functional
[41] = system: Enterococcus faecium; experiment: Bactericidal activity against vancomycin-resistant Enterococcus faecium clinical isolate 29/203 after 24 hrs by two-fold serial dilution method; type: functional; conditions: isolate 29/203, 24 h
[42] = system: Enterococcus faecium; experiment: Bactericidal activity against vancomycin-resistant Enterococcus faecium clinical isolate 13246 after 24 hrs by two-fold serial dilution method; type: functional; conditions: isolate 13246, 24 h

H-RWRLLLLKKH-OH was tested, and the MBC [1] was 25 µg/mL, the MBC [2] was 25 µg/mL and the Activity [3] was “Non-toxic”. It also gave an MBC [4] of 25 µg/mL, an MBC [5] of 25 µg/mL and an MIC [6] of 12.5 µg/mL. It also gave an MIC [7] of 6.25 µg/mL, an MIC [8] of 12.5 µg/mL and an MBC [9] of 25 µg/mL. The MBC [10] was 25 µg/mL, the MBC [11] was 25 µg/mL and the MIC [12] was 6.25 µg/mL. For the same substance, the MIC [13] was 12.5 µg/mL, the MIC [14] was 6.25 µg/mL and the MIC [15] was 12.5 µg/mL. It also gave an MIC [16] of 12.5 µg/mL, an MBC [17] of 25 µg/mL and an MIC [18] of 6.25 µg/mL. The MIC [19] was 6.25 µg/mL, the MIC [20] was 12.5 µg/mL and the MIC [21] was 6.25 µg/mL. The MIC [22] was 12.5 µg/mL, the MBC [23] was 25 µg/mL and the MIC [24] was 12.5 µg/mL. For the same substance, the “fractional inhibitory concentration index (FICI)” value [25] was 2.1, the MIC [26] was 25 µg/mL and the MBC [27] was 25 µg/mL. The MIC [28] was 12.5 µg/mL, the MIC [29] was 12.5 µg/mL and the MBC [30] was 25 µg/mL. The MBC [31] was 25 µg/mL, the Activity [32] was 76% and the MBC [33] was 25 µg/mL. For the same substance, the Activity [34] was 73%, the MBC [35] was 25 µg/mL and the MIC [36] was 12.5 µg/mL. It also gave an MBC [37] of 25 µg/mL, an MIC [38] of 12.5 µg/mL and an MBC [39] of 25 µg/mL. For the same substance, the MIC [40] was 6.25 µg/mL, the MBC [41] was 25 µg/mL and the MBC [42] was 25 µg/mL.
